From PubChem BioAssay
Activity calls are given as the source filed them. Rule as the data show it, unless noted: active = inhibition above about 30%; inactive = the rest.

Columns and labels:
[1] = reduced viability of SK-BR-3 breast cancer cells – cell-based, 24 h, human, pilot screen (AID 572;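 active = viability at or below 10% of carrier control in both of two separate runs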;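 also: compound exposure lasted between 18 and 24 h rather than exactly 24 h; 100% = carrier-treated control wells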); conditions: SK-BR-3 viability, CellTiter-Glo luminescence, at 10 µM, stronger effect = lower value
[2] = HUVEC growth inhibition – cell-based, human, primary screen (AID 575;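 active = viability at or below 30% in both replicate assays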;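 also: 100% = median of untreated cell wells with 0.1% DMSO on each plate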); conditions: HUVEC proliferation, CellTiter-Glo luminescence, 72 h; at 10 µM; stronger effect = lower value
Summary of the method: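 system = HUVEC primary cells | amount = 1250 cells/well | buffer or medium = supplemented EBM, 2% fetal bovine serum | dosing = single-point 10 µM, DMSO 0.1% final | times = 72 h compound incubation | detection = CTG luminescence | read-out = % viability relative to median vehicle-well signal on each plate | control set = vehicle and MePR control wells | format = collagen-coated 384-well format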

[3] = H69AR cell proliferation blockers – human, duplicate replicates, primary screen (AID 580;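 active = viability at or under a set limit in both replicates, limit being median viability minus 3 SD, cut at about 48% in these data, passing the limit was not always enough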;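 also: 100% = mean luminescence of untreated wells and 0% = no signal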); conditions: H69AR lung tumor cells viability, ATP luminescence, 72 h; at 10 µM; stronger effect = lower value
[4] = MRP1 drug-resistance reversers in H69AR cells – cell-based, doxorubicin co-treatment, pilot screen (AID 601;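 active = viability loss from added drug above about 55%, and viability with drug at most 40%, in both replicates, limit read from the data, passing the limit was not always enough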); conditions: CellTiter-Glo, 72 h, at 10 µM; for differential viability (reversal): stronger effect = higher value
[5] = yeast transport mutant growth inhibition pilot in 384-well plates, post-Golgi transport modulator project (AID 636; in the data active = inhibition above about 31%); conditions: absorbance 615 nm, about 18 h, stronger effect = higher value
[6] = growth suppression of yeast trafficking mutant, preliminary HTS, modulators of trafficking downstream of Golgi apparatus project, 1536-format plate, OD 615 nm (AID 637); conditions: yeast transport mutant growth, absorbance 615 nm, 18 h; stronger effect = higher value
[7] = H69AR cells + 2 uM doxorubicin, measured here: viability with 2 uM doxorubicin, stronger effect = lower value
[8] = H69AR cells, compound alone cytotoxicity

SMILES | viability [1] | viability [2] | viability [3] | differential viability (reversal) ([4]; H69AR cells + 2 uM doxorubicin) | viability [4, 7] | viability [4, 8] | inhibition [5] | inhibition [6]
O=C(Nc1ccccc1C(=O)N1CCOCC1)c1cccc(S(=O)(=O)N2CCCC2)c1 | 112% (inactive) | 92.3% (inactive) | 88.2% (inactive) | -1.19% (inactive) | 89.3% | 88.2% | -2.08% (inactive) | 0.49% (inactive)
COc1ccccc1-n1c(=O)c2c3c(sc2n2c(SC(C)C)nnc12)CCC3 | 104% (inactive) | 113% (inactive) | 86.2% (inactive) | 44.6% (inactive) | 41.7% | 86.2% | -0.14% (inactive) | 1.77% (inactive)
CCN(C(=O)c1ccnc(C(C)(C)C)c1)c1ccccc1 | 88% (inactive) | 94.4% (inactive) | 79.2% (inactive) | -4.02% (inactive) | 83.3% | 79.2% | -6.85% (inactive) | 2% (inactive)
Cn1c(Cl)cnc1C1CC(=O)c2cc(Cl)ccc2O1 (configuration not stated) | 112% (inactive) | 15.5% (active) | 2.09% (active) | 0.045% (inactive) | 2.04% | 2.09% | -4.46% (inactive) | 3.64% (inactive)
O=C(CSc1n[nH]c(=O)[nH]c1=O)c1ccccc1 | 110% (inactive) | 105% (inactive) | 101% (inactive) | 4.23% (inactive) | 97% | 101% | -2.4% (inactive) | -3.82% (inactive)
CCC1(C)Cc2c(sc3nc(SCC(=O)O)[nH]c(=O)c23)CO1 (configuration not stated) | 111% (inactive) | 107% (inactive) | 94.1% (inactive) | 14.5% (inactive) | 79.6% | 94.1% | -1.6% (inactive) | -10% (inactive)
[O-][n+]1onc2c1CCc1nnc(-c3ccccc3)cc1-2 | 93.5% (inactive) | 113% (inactive) | 76.2% (inactive) | 43.7% (inactive) | 32.6% | 76.2% | -1.18% (inactive) | 8.03% (inactive)
CCOc1ccccc1C(=O)Nn1c(C2CCC2)nc2ccccc2c1=O | 91% (inactive) | 91.1% (inactive) | 93.7% (inactive) | -18% (inactive) | 112% | 93.7% | -4.11% (inactive) | 2.55% (inactive)
CNc1nnc(-c2cccc(N(C)C)c2)s1 | 111% (inactive) | 95.9% (inactive) | 92% (inactive) | 7.45% (inactive) | 84.6% | 92% | -4.55% (inactive) | 7.38% (inactive)
CCC(=O)N(Cc1ccco1)c1nc(-c2cc(OC)ccc2OC)cs1 | 105% (inactive) | 42.8% (inactive) | 69.3% (inactive) | -0.87% (inactive) | 70.2% | 69.3% | -2% (inactive) | -2.91% (inactive)
Cc1ccc(CN2C(=O)CCC2C(=O)NCCCN2CCCC(C)C2)cc1 (configuration not stated) | 82% (inactive) | 113% (inactive) | 97.4% (inactive) | 8.96% (inactive) | 88.4% | 97.4% | -3.07% (inactive) | -3.45% (inactive)
CCN(CC)CCNC(=O)c1ccc(N2CCCCC2)c(NS(=O)(=O)c2ccc(C)cc2)c1 | 81% (inactive) | 18.5% (active) | 76.6% (inactive) | 2.53% (inactive) | 74.1% | 76.6% | -6.13% (inactive) | 7.21% (inactive)
O=C1C(CCS(=O)c2ccccc2)C(=O)N(c2ccccc2)N1c1ccccc1 (configuration not stated) | 112% (inactive) | 84.5% (inactive) | 96.6% (inactive) | 7.85% (inactive) | 88.7% | 96.6% | 0.65% (inactive) | 10.7% (inactive)
COc1ccc(CNCC(=O)Nc2cc(C)nn2-c2nc(C)cc(C)n2)cc1OC | 98% (inactive) | 51.1% (inactive) | 11.9% (active) | -58.3% (inactive) | 70.1% | 11.9% | -2.99% (inactive) | 1.15% (inactive)
O=C(Nc1ccc2c(c1)OCO2)N1CCN(c2ncccn2)CC1 | 126% (inactive) | 106% (inactive) | 85.5% (inactive) | -22.1% (inactive) | 108% | 85.5% | -8.49% (inactive) | -1.64% (inactive)
O=C(O)c1ccc(COc2c(F)c(F)c(F)c(F)c2F)o1 | 78% (inactive) | 106% (inactive) | 92.9% (inactive) | -8.1% (inactive) | 101% | 92.9% | 0.14% (inactive) | 19.4% (inactive)
O=S(=O)(c1ccc(Br)s1)N1CCN(c2ccccc2)CC1 | 90% (inactive) | 96.9% (inactive) | 87.6% (inactive) | -4.09% (inactive) | 91.7% | 87.6% | -3.78% (inactive) | -3.27% (inactive)
Cn1c(C(=O)OC(C(=O)NC2CCCC2)c2cccnc2)cc2sccc21 (configuration not stated) | 74% (inactive) | 110% (inactive) | 89.1% (inactive) | -3.48% (inactive) | 92.6% | 89.1% | -4.38% (inactive) | 2.91% (inactive)
Cc1cc(C)n(C(C)n2nc(C)cc2C)n1 | 107% (inactive) | 103% (inactive) | 87.8% (inactive) | 9.01% (inactive) | 78.8% | 87.8% | -7.87% (inactive) | -0.91% (inactive)
COC(=O)C1=C(C)Nc2ncnn2C1c1ccco1 (configuration not stated) | 80% (inactive) | 91.8% (inactive) | 85.9% (inactive) | 4.73% (inactive) | 81.2% | 85.9% | -8.49% (inactive) | 4.91% (inactive)
CC1=C(/C=C/C(C)=C/C=C/C(C)=C/C(=O)O)C(C)(C)CCC1 | 84% (inactive) | 83.7% (inactive) | 104% (inactive) | 2% (inactive) | 102% | 104% | 0.91% (inactive) | 8.67% (inactive)
Cc1cc(NS(=O)(=O)c2ccc(NC(=O)Nc3ccc4c(c3)OCO4)cc2)no1 | 80% (inactive) | 101% (inactive) | 92.6% (inactive) | -0.555% (inactive) | 93.2% | 92.6% | -6.49% (inactive) | 0.55% (inactive)
CCCCCC(=O)N(CN1C(=O)CCC1=O)c1ccccc1 | 93% (inactive) | 104% (inactive) | 90.9% (inactive) | 3.52% (inactive) | 87.4% | 90.9% | -7.3% (inactive) | -0.73% (inactive)
CC(C)CN(CC(C)C)C(=O)CS(=O)(=O)Cc1ccccc1 | 87% (inactive) | 98.8% (inactive) | 91.4% (inactive) | 3.15% (inactive) | 88.2% | 91.4% | -5.75% (inactive) | 1.13% (inactive)
